The source made the active and inactive calls. The calls are words filed in the database; no cut-off is given here.
Tests used:
[1] = Drug metabolism in Sprague-Dawley rat urine assessed as 5'-acryloyl-2'-hydroxy-5-propionylbiphenyl-2-yl hydrogen sulfate formation at 100 mg/kg, po by UPLC-IT-TOF-MS analysis; assay type: ADME, organism-based; details: in vivo
Outline: (§1)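 Male/unspecified SD rats (n = 6) housed individually in metabolic cages, dosed orally at 100.0 mg/kg; controls given 0.5% CMC-Na orally. Plasma, urine and faeces collected. LC-IT-TOF-MS on C18 column at 30 °C, formic acid (0.05%) water/acetonitrile gradient 5–100% B over 18 min, 0.2 mL/min; positive and negative ion modes with automatic MS/MS.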

Mus musculus [2] = experiment: Increase in ratio of 3,4-dihydroxyphenylacetic acid and 4-hydroxy-3-methoxyphenylacetic acid to dopamine level in Kunming mouse thalamus at 40 mg/kg, po treated for 7 days by HPLC-ECD analysis; assay type: functional, organism-based
Outline: (§2)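 Male Kunming mice (18–20 g) given vehicle or 40 mg/kg for 7 days, then killed by cervical dislocation. Frontal cortex, hippocampus, striatum, hypothalamus and thalamus dissected on ice, homogenized in ice-cold 0.2 M perchloric acid with 0.1 mM EDTA, centrifuged 15,000 rpm, 20 min, 4 °C. Supernatant analysed by HPLC-ECD at +0.50 V; phosphate/octanesulfonate mobile phase pH 3.0 with 12% methanol. Levels in ng/g, mean ± SEM.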

[3] = Drug metabolism in Sprague-Dawley rat plasma assessed as (2R,2'R,3S,3'S,4S,4'S,5R,5'R,6S,6'S)-6,6'-(5,5'-diallylbiphenyl-2,2'-diyl)bis(oxy)bis(2-(hydroxymethyl)tetrahydro-2H-pyran-3,4,5-triol) formation at 100 mg/kg, po by UPLC-IT-TOF-MS analysis; assay type: ADME, organism-based; details: in vivo
Outline: (§3)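 Rats (n = 6) housed in metabolic cages received 100.0 mg/kg orally; controls received 0.5% CMC-Na. Plasma, urine and faeces were collected and analyzed by LC-IT-TOF-MS on a C18 column at 30 °C. Gradient 5–100% acetonitrile with 0.05% formic acid over 18 min at 0.2 mL/min; positive and negative ion MS/MS.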

Rattus norvegicus [4] = experiment: Toxicity in Sprague-Dawley rat assessed as death at 2000 mg/kg, po measured continuously for first 4 hrs followed by measured every hour for next 24 hrs and at 6 hrs intervals for following 48 hrs post dose; assay type: organism-based; details: in vivo
Outline: (§4)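 Followed OECD 425 in adult SD rats (180–220 g), three groups of six. Vehicle control received 0.5% CMC-Na orally; separate male and female groups received 2000 mg/kg orally. Endpoints observed: behaviour, breathing, cutaneous effects, sensory nervous system responses, gastrointestinal effects and deaths.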

[5] = Drug metabolism in Sprague-Dawley rat plasma assessed as 1-(5'-allyl-2'-hydroxy-6-((2S,3R,4S,5S,6R)-3,4,5-trihydroxy-6-(hydroxymethyl)tetrahydro-2H-pyran-2-yloxy)biphenyl-3-yl)prop-2-en-1-one formation at 100 mg/kg, po by UPLC-IT-TOF-MS analysis; assay type: ADME, organism-based; details: in vivo; outline: as §3
[6] = molecular target: T1, Melatonin receptor type 1B (Homo sapiens) (UniProt P49286); experiment: Agonist activity at human MT2 receptor expressed in HEK293 cells at 1 mM after 24 hrs by Fluo-8 dye-based calcium assay relative to control; assay type: functional, cell-based
T1 sequence (whole entry): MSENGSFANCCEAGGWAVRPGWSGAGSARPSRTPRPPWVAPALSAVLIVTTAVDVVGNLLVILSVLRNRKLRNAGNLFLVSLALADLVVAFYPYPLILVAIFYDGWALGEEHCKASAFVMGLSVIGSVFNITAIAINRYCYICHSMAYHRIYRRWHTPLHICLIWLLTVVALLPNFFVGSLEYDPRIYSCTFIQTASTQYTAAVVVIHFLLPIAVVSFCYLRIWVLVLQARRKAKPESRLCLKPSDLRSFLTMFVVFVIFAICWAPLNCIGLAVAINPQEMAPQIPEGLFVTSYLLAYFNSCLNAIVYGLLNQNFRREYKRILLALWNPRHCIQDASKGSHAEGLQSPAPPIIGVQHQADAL
Outline: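 Fluo-8 calcium assay in HEK293 cells stably expressing human MT1 or MT2, seeded 4×10^4/well and incubated 24 h. Compounds tested at 1.00 mM, agomelatine positive control at 3.33 µM; fluorescence at ex 485/em 525 nm. Agonism expressed as mean ± SD, n = 3.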

[7] = molecular target: T2, Melatonin receptor type 1B (Homo sapiens, UniProt P49286); experiment: Agonist activity at human MT2 receptor expressed in HEK293 cells after 24 hrs by Fluo-8 dye-based calcium assay; assay type: functional, cell-based
T2 sequence (P49286 whole entry): T1 sequence (whole entry)
Outline: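 Fluo-8 calcium flux in HEK293 cells stably expressing human MT1 or MT2, grown in DMEM + 10% FBS at 37 °C, seeded 4×10^4/well and incubated 24 h. Compounds in DMSO/HBSS at several concentrations; fluorescence read at room temperature (ex 485, em 525 nm). Triplicate wells, three independent experiments; EC50 by nonlinear regression.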

[8] = Drug metabolism in Sprague-Dawley rat urine assessed as (2S,3R,4S,5S,6R)-2-(5'-allyl-2'-hydroxy-5-(1-hydroxyallyl)biphenyl-2-yloxy)-6-(hydroxymethyl)tetrahydro-2H-pyran-3,4,5-triol formation at 100 mg/kg, po by UPLC-IT-TOF-MS analysis; assay type: ADME, organism-based; details: in vivo; outline: as §1
[9] = Drug metabolism in Sprague-Dawley rat plasma assessed as 5'-acryloyl-2'-hydroxy-5-propionylbiphenyl-2-yl hydrogen sulfate formation at 100 mg/kg, po by UPLC-IT-TOF-MS analysis; assay type: ADME, organism-based; details: in vivo; outline: as §1
[10] = Drug metabolism in Sprague-Dawley rat urine assessed as 2'-hydroxy-5'-(1-hydroxyallyl)-5-propylbiphenyl-2-yl hydrogen sulfate formation at 100 mg/kg, po by UPLC-IT-TOF-MS analysis; assay type: ADME, organism-based; details: in vivo; outline: as §1
Mus musculus [11] = experiment: Increase in ratio of 5-hydroxyindole-3-acetic acid to 5-hydroxytryptamine level in Kunming mouse frontal cortex at 40 mg/kg, po treated for 7 days by HPLC-ECD analysis; assay type: functional, organism-based; outline: as §2
Rattus norvegicus [12] = experiment: Toxicity in Sprague-Dawley rat assessed as skin rashes at 2000 mg/kg, po measured over 4 hrs; assay type: organism-based; details: in vivo
Outline: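 Acute oral toxicity run per OECD 425 in adult SD rats (180–220 g). Six animals per group: vehicle control (0.5% CMC-Na, oral), male rats and female rats each dosed orally at 2000 mg/kg. Animals were watched continuously for the first 4 h for behavior, breathing, cutaneous signs (irritation, ulceration, caustic injury, skin rashes), sensory nervous and gastrointestinal effects. Later checks were hourly for 24 h, then every 6 h for 48 h.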

Mus musculus [13] = experiment: Decrease in dopamine level in Kunming mouse hippocampus at 40 mg/kg, po treated for 7 days by HPLC-ECD analysis; assay type: functional, organism-based
Outline: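 Male Kunming mice received vehicle or 40 mg/kg for 7 days, then were killed by cervical dislocation and the brain regions dissected on ice. Tissue was homogenized in ice-cold 0.2 M perchloric acid with 0.1 mM EDTA and centrifuged at 15,000 rpm, 20 min, 4 °C. Supernatant was analyzed by HPLC-ECD (+0.50 V; phosphate/octanesulfonate mobile phase, pH 3.0). Results in ng/g, mean ± SEM.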

Rattus norvegicus [14] = experiment: Toxicity in Sprague-Dawley rat assessed as change in gastrointestinal effects at 2000 mg/kg, po measured continuously for first 4 hrs followed by measured every hour for next 24 hrs and at 6 hrs intervals for following 48 hrs post dose; assay type: organism-based; details: in vivo; outline: as §4
Mus musculus [15] = experiment: Increase in 4-hydroxy-3-methoxyphenylacetic acid level in Kunming mouse thalamus at 40 mg/kg, po treated for 7 days by HPLC-ECD analysis; assay type: functional, organism-based; outline: as §2

Question: Which Drug metabolism [1] does the source give for C=CCc1ccc(O)c(-c2cc(CC=C)ccc2O[C@@H]2O[C@H](CO)[C@@H](O)[C@H](O)[C@H]2O)c1 here?
Answer: Its Drug metabolism is “Metabolite_Detected”.

Question: And the Activity (Mus musculus [2])?
Answer: The Activity was “Active”.

Question: And the Drug metabolism [3]?
Answer: The Drug metabolism was “Metabolite_Notdetected”.

Question: And the Activity (Rattus norvegicus [4])?
Answer: The Activity was “Non-Toxic”.

Question: What about the Drug metabolism [5] of the same compound?
Answer: Its Drug metabolism is “Metabolite_Notdetected”.

Question: And the Activity [6]?
Answer: Its Activity is 151%.

Question: And the EC50 [7]?
Answer: The EC50 was 383 µM.

Question: And the Drug metabolism [8]?
Answer: Its Drug metabolism is “Metabolite_Detected”.

Question: And the Drug metabolism [9]?
Answer: Its Drug metabolism is “Metabolite_Notdetected”.

Question: And the Drug metabolism [10]?
Answer: The Drug metabolism was “Metabolite_Notdetected”.

Question: And the Activity (Mus musculus [11])?
Answer: The Activity was “Active”.

Question: What about the Activity (Rattus norvegicus [12]) of the same compound?
Answer: The Activity was “Non-Toxic”.

Question: And the Activity (Mus musculus [13])?
Answer: Its Activity is “Active”.

Question: And the Activity (Rattus norvegicus [14])?
Answer: Its Activity is “Non-Toxic”.

Question: What about the Activity (Mus musculus [15]) of the same compound?
Answer: Its Activity is “Active”.

Reference: ChEMBL document CHEMBL4270555, “Synthesis and biological evaluation of magnolol derivatives as melatonergic receptor agonists with potential use in depression” (Eur J Med Chem, 2018)
